{"source": "paper PMC4083586", "about": "(Biotechnology journal, 2011)", "system": "porcine parvovirus (PPV)", "experiment": "PPV removal by peptide-resin columns from 7.5% human blood plasma", "assay_type": "binding, porcine parvovirus (PPV) NADL-2 strain", "details": "Figure 3B", "in_short": "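Peptides on resin at 0.10 mmol/g dry resin with a four-unit ethylene oxide spacer; 0.5 ml settled resin in PBS per column; acetylated control. About 5 log₁₀ (MTT/ml) PPV was pumped at 0.1 ml/min. Fractions of 0.5 ml (one column volume) were titered by MTT assay on PK-13 cells. Clearance over five column volumes was expressed relative to a reference trimer ligand (100%). Duplicates.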"}
{"substance": "YKLKYY", "values": [{"measurement": "PPV clearance of the first five column volumes, ranking among ligands", "value": "highest virus clearance"}]}
